Data on three molecules can be found in ChEMBL document CHEMBL1275584, “Genetically engineered lipopeptide antibiotics related to A54145 and daptomycin with improved properties” (Antimicrob Agents Chemother, 2010).

The subject of test [1] is Streptococcus pneumoniae. Briefly: Antibacterial activity against Streptococcus pneumoniae infected in CD1 mouse pneumonia model assessed as lung bacterial load at 25 mg/kg, sc administered at 1 and 4 hrs after bacterial challenge measured 24 hrs post infection (reference value: 2.69x10^8 CFU/ml). As to conditions: route subcutaneous.
For test [2], the system named is Streptococcus pneumoniae. The experiment in a line: Antibacterial activity against Streptococcus pneumoniae infected in CD1 mouse pneumonia model assessed as lung bacterial load at 12.5 mg/kg, sc administered at 1 and 4 hrs after bacterial challenge measured 24 hrs post infection (reference value: 2.69x10^8 CFU/ml). As to conditions: route subcutaneous.
For test [3], the system named is Streptococcus pneumoniae. The experiment in a line: Antibacterial activity against Streptococcus pneumoniae infected in CD1 mouse pneumonia model assessed as lung bacterial load at 6.25 mg/kg, sc administered at 1 and 4 hrs after bacterial challenge measured 24 hrs post infection (reference value: 2.69x10^8 CFU/ml). Particulars: route subcutaneous.
For test [4], the system named is Staphylococcus aureus. Briefly: Ratio of MIC for Staphylococcus aureus 42 in presence of 1% bovine pulmonary surfactant to MIC for Staphylococcus aureus 42 in absence of 1% bovine pulmonary surfactant. It is filed as functional. The procedure, abridged:
(§1)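 Broth MIC in Mueller-Hinton broth with 50 mg/liter CaCl2, run with or without 1% bovine pulmonary surfactant, following CLSI methods. Colonies came from frozen stocks streaked on sheep-blood tryptic soy agar (37°C, ~24 h). Incubation was at 37°C with rotation at 200 rpm. The ratio is MIC with surfactant divided by MIC without.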

Test [5] relates to Staphylococcus aureus. The experiment in a line: Antibacterial activity against Staphylococcus aureus 42 in absence of 1% bovine pulmonary surfactant by CLSI method. It is filed as functional. Particulars: Staphylococcus aureus, 42, Pulmonary surfactant. A digest of the protocol: as §1
The subject of test [6] is Staphylococcus aureus. The experiment in a line: Antibacterial activity against Staphylococcus aureus 42 in presence of 1% bovine pulmonary surfactant by CLSI method. It is filed as functional. Particulars: Staphylococcus aureus, 42, Pulmonary surfactant. The procedure, abridged:
as §1

For another test, the system named is Escherichia coli. Briefly: Antibacterial activity against imp4213 mutant Escherichia coli BAS849 by CLSI method. It is filed as functional. A digest of the protocol: (§2)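 MICs were determined by CLSI broth methods in Mueller-Hinton broth with 50 mg/liter CaCl2, with or without 1% bovine pulmonary surfactant. Inocula came from single colonies streaked from glycerol stocks onto blood agar and grown at 37°C for ~24 h. Cultures were incubated at 37°C with rotation at 200 rpm.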

For test [7], the system named is Enterococcus faecalis. The experiment in a line: Antibacterial activity against daptomycin resistant Enterococcus faecalis 312 by CLSI method. It is filed as functional. A digest of the protocol:
as §2

Test [8] relates to Streptococcus pneumoniae. The experiment in a line: Antibacterial activity against daptomycin sensitive Streptococcus pneumoniae 402 by CLSI method. It is filed as functional. A digest of the protocol:
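S. pneumoniae MIC in CaCl2-supplemented Mueller-Hinton broth (50 mg/liter) with 5% lysed horse blood, following CLSI methods. Colonies were grown on sheep-blood agar at 37°C under 5% CO2. Assay incubation was at 37°C under 5% CO2 without aeration.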

Test [9] deals with Enterococcus faecalis. The experiment in a line: Antibacterial activity against daptomycin sensitive Enterococcus faecalis 201 by CLSI method. It is filed as functional. A digest of the protocol:
as §1

The subject of test [10] is Enterococcus faecium. The experiment in a line: Antibacterial activity against daptomycin resistant Enterococcus faecium 384 by CLSI method. It is filed as functional. A digest of the protocol: as §2
The subject of test [11] is Staphylococcus aureus. The experiment in a line: Antibacterial activity against methicillin resistant Staphylococcus aureus 1616 by CLSI method. It is filed as functional. A digest of the protocol: as §2
The test system of test [12] is Enterococcus faecium. Briefly: Antibacterial activity against daptomycin sensitive Enterococcus faecium 14 by CLSI method. It is filed as functional. The procedure, abridged:
as §1

Test [13] relates to Staphylococcus aureus. The experiment in a line: Antibacterial activity against daptomycin sensitive and methicillin resistant Staphylococcus aureus MW2 by CLSI method. It is filed as functional. The procedure, abridged:
as §2

The subject of test [14] is Staphylococcus aureus. The experiment in a line: Antibacterial activity against daptomycin resistant Staphylococcus aureus 1695 by CLSI method. It is filed as functional. The procedure, abridged:
as §2

Test [15] deals with Staphylococcus aureus. The experiment in a line: Antibacterial activity against daptomycin sensitive and methicillin resistant Staphylococcus aureus 399 by CLSI method. It is filed as functional. A digest of the protocol: as §2
Test [16] has as its system Staphylococcus aureus. The experiment in a line: Antibacterial activity against daptomycin sensitive and methicillin susceptible Staphylococcus aureus 42 by CLSI method. It is filed as functional. A digest of the protocol:
as §2

Molecules are shown by their SMILES. Converted amounts (≈) assume the structure as drawn.

Consider `CN[C@H](CC(C)C)C(=O)N[C@H]1C(=O)N[C@@H](CC(N)=O)C(=O)N[C@H]2C(=O)N[C@H]3C(=O)N[C@H](C(=O)N[C@H](C(=O)O)c4cc(O)cc(O)c4-c4cc3ccc4O)[C@H](O)c3ccc(c(Cl)c3)Oc3cc2cc(c3O[C@@H]2O[C@H](CO)[C@@H](O)[C@H](O)[C@H]2O[C@H]2C[C@](C)(N)[C@H](O)[C@H](C)O2)Oc2ccc(cc2Cl)[C@H]1O` [VANCOMYCIN], for which the CFU/ml came out at 9 with Streptococcus pneumoniae [1], 285000 in the test on Streptococcus pneumoniae [2] and 1.81e+07 in the test on Streptococcus pneumoniae [3].

Consider `CCCCCCCCCC(=O)N[C@@H](Cc1c[nH]c2ccccc12)C(=O)N[C@H](CC(N)=O)C(=O)N[C@@H](CC(=O)O)C(=O)N[C@@H]1C(=O)NCC(=O)N[C@@H](CCCN)C(=O)N[C@@H](CC(=O)O)C(=O)N[C@H](C)C(=O)N[C@@H](CC(=O)O)C(=O)NCC(=O)N[C@H](CO)C(=O)N[C@@H]([C@H](C)CC(=O)O)C(=O)N[C@@H](CC(=O)c2ccccc2N)C(=O)O[C@@H]1C`, for which the Ratio in the test with Staphylococcus aureus [4] amounted to 128. Moreover, the MIC is 0.5 µg/mL (≈ 0.309 µM) against Staphylococcus aureus [5]; 64 µg/mL with Staphylococcus aureus [6]; 128 µg/mL (≈ 79 µM) against Escherichia coli; 128 µg/mL (≈ 79 µM) in the test on Enterococcus faecalis [7]; 0.25 µg/mL (≈ 0.154 µM) with Streptococcus pneumoniae [8]; 2 µg/mL (≈ 1.23 µM) in the test with Enterococcus faecalis [9]. Also, the MIC amounted to 32 µg/mL (≈ 19.7 µM) in the test with Enterococcus faecium [10]; 16 µg/mL (≈ 9.87 µM) in the test on Staphylococcus aureus [11]; 2 µg/mL (≈ 1.23 µM) with Enterococcus faecium [12]; 1 µg/mL (≈ 0.617 µM) with Staphylococcus aureus [13]; 4 µg/mL (≈ 2.47 µM) in the test on Staphylococcus aureus [14]; 0.5 µg/mL (≈ 0.309 µM) in the test with Staphylococcus aureus [15]. This molecule showed an MIC against Staphylococcus aureus [16] of 1 µg/mL (≈ 0.617 µM).

As for `CC[C@H](C)[C@@H]1NC(=O)[C@H]([C@H](C)CC(=O)O)NC(=O)[C@@H](CC(N)=O)NC(=O)CNC(=O)[C@@H]([C@H](OC)C(=O)O)NC(=O)[C@@H](CO)NC(=O)[C@H](CC(=O)O)NC(=O)[C@H](C)NC(=O)CN(C)C(=O)[C@@H](NC(=O)[C@@H](NC(=O)[C@@H](CCC(=O)O)NC(=O)[C@H](Cc2c[nH]c3ccccc23)NC(=O)CCCCCCCC(C)C)[C@H](O)C(N)=O)[C@H](C)OC1=O`, the Ratio in the test on Staphylococcus aureus [4] was determined as 16. For the same molecule, the MIC with Staphylococcus aureus [5] came out at 1 µg/mL (≈ 0.613 µM); in the test on Staphylococcus aureus [6], 16 µg/mL; against Escherichia coli it was 16 µg/mL (≈ 9.81 µM); against Enterococcus faecalis [7], 128 µg/mL (≈ 78.4 µM); with Streptococcus pneumoniae [8], 0.25 µg/mL (≈ 0.153 µM); against Enterococcus faecalis [9], 4 µg/mL (≈ 2.45 µM). Besides, the MIC with Enterococcus faecium [10] was determined as 32 µg/mL (≈ 19.6 µM); against Staphylococcus aureus [11], 8 µg/mL (≈ 4.9 µM); in the test with Enterococcus faecium [12], 4 µg/mL (≈ 2.45 µM); against Staphylococcus aureus [13], 0.5 µg/mL (≈ 0.306 µM); against Staphylococcus aureus [14], 4 µg/mL (≈ 2.45 µM); in the test with Staphylococcus aureus [15], 1 µg/mL (≈ 0.613 µM). Moreover, it took 1 µg/mL (≈ 0.613 µM) to inhibit growth against Staphylococcus aureus [16] (MIC).
